ChEMBL document CHEMBL1124662, “Antiinflammatory activity of a series of substituted 2,3-dihydro-6-hydroxypyrimido[2,1-f]purine-4,8(1H,9H)-diones” (J Med Chem, 1989)
Several values for one entry are separate records, joined by “and”; a condition that tells them apart may be missing. Equal entries are not always repeated.

How the values were obtained:
Rattus norvegicus [1] = assay: Anti-inflammatory activity against reverse passive […] reaction-synovitis in rat at 50 mg/kg oral dose; format: functional
Procedure, shortened: (§1)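 Lewis rats dosed orally with drug or placebo 1 h before iv bovine serum albumin in saline, then 0.54 mg rabbit anti-BSA antibody intraarticular in one knee, saline in the other, under light anesthesia. Second oral dose at 3 h; the dose used is the total given before and after induction.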

Rattus norvegicus [2] = assay: Antiinflammatory activity against reverse passive Arthus reaction-synovitis in rat at dose of 50 mg/kg per orally.; format: functional; conditions: po; procedure, shortened: as §1
Rattus norvegicus [3] = assay: Prophylactic antiinflammatory activity against adjuvant arthritic rat at dose of 25 mg/kg in noninjected 1 degree paw.; format: functional
Procedure, shortened: (§2)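 Heat-killed Mycobacterium tuberculosis ground and homogenized in paraffin oil (6 mg/mL); 0.1 mL injected into left hind paw. Drug dosed 1 h before challenge, then daily for 21 consecutive days; controls received methylcellulose. Both hind paw volumes measured by plethysmograph immediately and on day 21; % inhibition of Δ paw volume.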

Rattus norvegicus [4] = assay: Prophylactic antiinflammatory activity against adjuvant arthritic rat at dose of 25 mg/kg in noninjected 2 degree paw.; format: functional; procedure, shortened: as §2
Rattus norvegicus [5] = assay: Prophylactic antiinflammatory activity against adjuvant arthritic rat at dose of 50 mg/kg in noninjected 1 degree paw.; format: functional; procedure, shortened: as §2
Rattus norvegicus [6] = assay: Prophylactic antiinflammatory activity against adjuvant arthritic rat at dose of 50 mg/kg in noninjected 2 degree paw.; format: functional; procedure, shortened: as §2
Cyclooxygenase = target: T1, Cyclooxygenase (Rattus norvegicus, UniProt P35355+Q63921); assay: Inhibitory activity against Prostaglandin G/H synthase in an in vitro rat neutrophil assay; format: protein assay
T1 sequence (P35355 whole entry): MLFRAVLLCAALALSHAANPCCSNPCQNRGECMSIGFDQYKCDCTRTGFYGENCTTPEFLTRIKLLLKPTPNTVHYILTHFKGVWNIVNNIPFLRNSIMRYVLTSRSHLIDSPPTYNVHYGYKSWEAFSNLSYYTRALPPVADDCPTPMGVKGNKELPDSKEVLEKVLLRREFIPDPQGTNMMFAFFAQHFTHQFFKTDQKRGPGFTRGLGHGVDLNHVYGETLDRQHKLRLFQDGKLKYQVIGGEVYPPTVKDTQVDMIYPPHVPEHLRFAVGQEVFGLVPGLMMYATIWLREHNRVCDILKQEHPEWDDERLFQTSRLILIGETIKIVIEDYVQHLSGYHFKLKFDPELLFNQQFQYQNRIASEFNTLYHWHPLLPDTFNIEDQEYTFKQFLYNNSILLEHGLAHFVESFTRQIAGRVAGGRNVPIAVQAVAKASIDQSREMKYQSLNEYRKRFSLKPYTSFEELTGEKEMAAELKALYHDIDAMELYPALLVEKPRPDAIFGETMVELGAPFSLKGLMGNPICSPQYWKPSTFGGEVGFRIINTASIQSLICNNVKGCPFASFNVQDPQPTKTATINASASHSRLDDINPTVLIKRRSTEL
T1 sequence (Q63921 whole entry): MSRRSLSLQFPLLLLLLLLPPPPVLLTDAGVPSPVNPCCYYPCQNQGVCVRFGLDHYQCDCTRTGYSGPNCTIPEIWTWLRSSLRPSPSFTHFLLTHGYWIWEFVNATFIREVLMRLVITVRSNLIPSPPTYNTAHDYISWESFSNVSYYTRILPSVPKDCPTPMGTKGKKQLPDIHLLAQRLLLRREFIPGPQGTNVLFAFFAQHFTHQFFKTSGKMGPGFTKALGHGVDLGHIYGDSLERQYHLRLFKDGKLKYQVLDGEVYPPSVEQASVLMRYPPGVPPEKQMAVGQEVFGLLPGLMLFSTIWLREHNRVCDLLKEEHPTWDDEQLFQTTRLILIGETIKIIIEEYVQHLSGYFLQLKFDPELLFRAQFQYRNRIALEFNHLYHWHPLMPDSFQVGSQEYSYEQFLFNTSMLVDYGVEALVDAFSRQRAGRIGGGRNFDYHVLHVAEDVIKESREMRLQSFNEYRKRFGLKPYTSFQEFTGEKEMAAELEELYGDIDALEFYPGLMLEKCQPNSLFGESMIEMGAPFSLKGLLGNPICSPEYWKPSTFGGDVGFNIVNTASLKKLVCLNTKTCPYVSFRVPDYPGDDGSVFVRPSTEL

[7] = Inhibition of guinea pig Phosphodiesterase; set-up: species or system Cavia porcellus
[8] = Therapeutic oral administration in adjuvant arthritic rat model at 25 mg/kg in noninjected 2 degree paw; format: ADME, organism-based; set-up: dose 25 mg/kg, route oral
Procedure, shortened: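 Adjuvant arthritis (heat-killed M. tuberculosis in paraffin oil, 6 mg/mL, 0.1 mL into left hind paw) left to develop 7 days before first oral dose; treatment continued 35 days. Controls given methylcellulose; hind paw volumes measured by plethysmograph as Δ paw volume; % inhibition.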

Rattus norvegicus [9] = assay: Prophylactic oral administration in adjuvant arthritic rat model at 27 mg/kg in noninjected 2 degree paw; format: functional; procedure, shortened: as §2
Rattus norvegicus [10] = assay: Anti-inflammatory activity against reverse passive […] reaction-synovitis in rat at 100 mg/kg oral dose; format: functional; procedure, shortened: as §1
Rattus norvegicus [11] = assay: Prophylactic anti-inflammatory activity in adjuvant arthritic rat at 27 mg/kg in noninjected 1 degree paw; format: functional; procedure, shortened: as §2
Rattus norvegicus [12] = assay: Prophylactic anti-inflammatory activity in adjuvant arthritic rat at 27 mg/kg in noninjected 2 degree paw; format: functional; procedure, shortened: as §2
Rattus norvegicus [13] = assay: Prophylactic anti-inflammatory activity in adjuvant arthritic rat at 3 mg/kg in noninjected 1 degree paw; format: functional; procedure, shortened: as §2
Rattus norvegicus [14] = assay: Prophylactic anti-inflammatory activity in adjuvant arthritic rat at 3 mg/kg in noninjected 2 degree paw; format: functional; procedure, shortened: as §2
Rattus norvegicus [15] = assay: Prophylactic anti-inflammatory activity in adjuvant arthritic rat at 9 mg/kg in noninjected 2 degree paw; format: functional; procedure, shortened: as §2
Rattus norvegicus [16] = assay: Prophylactic anti-inflammatory activity in adjuvant arthritic rat at 9 mg/kg in noninjected 1 degree paw; format: functional; procedure, shortened: as §2
Rattus norvegicus [17] = assay: Prophylactic anti-inflammatory activity in adjuvant arthritic rat at 12.5 mg/kg in noninjected 1 degree paw; format: functional; procedure, shortened: as §2
Rattus norvegicus [18] = assay: Prophylactic anti-inflammatory activity in adjuvant arthritic rat at 12.5 mg/kg in noninjected 2 degree paw; format: functional; procedure, shortened: as §2
Rattus norvegicus [19] = assay: Prophylactic anti-inflammatory activity in adjuvant arthritic rat at 25 mg/kg in noninjected 1 degree paw; format: functional; procedure, shortened: as §2
Rattus norvegicus [20] = assay: Prophylactic anti-inflammatory activity in adjuvant arthritic rat at 25 mg/kg in noninjected 2 degree paw; format: functional; procedure, shortened: as §2
Rattus norvegicus [21] = assay: Prophylactic anti-inflammatory activity in adjuvant arthritic rat at 50 mg/kg in noninjected 1 degree paw; format: functional; procedure, shortened: as §2
Rattus norvegicus [22] = assay: Prophylactic anti-inflammatory activity adjuvant arthritic rat at 50 mg/kg in noninjected 2 degree paw; format: functional; procedure, shortened: as §2
Rattus norvegicus [23] = assay: Prophylactic oral administration in adjuvant arthritic rat model at 25 mg/kg in noninjected 2 degree paw; format: functional; procedure, shortened: as §2
Rattus norvegicus [24] = assay: Prophylactic anti-inflammatory activity in adjuvant arthritic rat at 45 mg/kg in noninjected 1 degree paw; format: functional; procedure, shortened: as §2
Rattus norvegicus [25] = assay: Prophylactic anti-inflammatory activity in adjuvant arthritic rat at 45 mg/kg in noninjected 2 degree paw; format: functional; procedure, shortened: as §2

| Compound | inhibition in vivo at 50 mg/kg (Rattus norvegicus [2]) [%] | inhibition in vivo at 25 mg/kg (Rattus norvegicus [3]) [%] | inhibition in vivo at 25 mg/kg (Rattus norvegicus [4]) [%] | inhibition in vivo at 50 mg/kg (Rattus norvegicus [5]) [%] | inhibition in vivo at 50 mg/kg (Rattus norvegicus [6]) [%] | also measured |
| --- | --- | --- | --- | --- | --- | --- |
| CN1CN(C)c2nc3n(Cc4ccccc4)c(O)cc(=O)n3c2C1=O | – | – | – | – | – | inhibition in vivo at 50 mg/kg (Rattus norvegicus [1]): 0% |
| C#CCc1c(O)n(Cc2ccccc2)c2nc3c(n2c1=O)C(=O)N(C)CN3C | 6 | 35 | 21 | 36 | 13 | – |
| CC(C)=CCc1c(O)n(Cc2ccccc2)c2nc3c(n2c1=O)C(=O)N(C)CN3C | – | – | – | – | – | IC50 (Cyclooxygenase): 6 µM; IC50 [7]: 37 µM and 200 µM; ED50 [8]: 15 mg/kg; ED50 (Rattus norvegicus [9]): 6.02 mg/kg; inhibition in vivo at 100 mg/kg (Rattus norvegicus [10]): 20%; inhibition in vivo at 27 mg/kg (Rattus norvegicus [11]): 54%; inhibition in vivo at 27 mg/kg (Rattus norvegicus [12]): 92%; inhibition in vivo at 3 mg/kg (Rattus norvegicus [13]): 17%; inhibition in vivo at 3 mg/kg (Rattus norvegicus [14]): 47%; inhibition in vivo at 9 mg/kg (Rattus norvegicus [15]): 65%; inhibition in vivo at 9 mg/kg (Rattus norvegicus [16]): 33% |
| CN1CN(C)c2nc3n(Cc4ccc(F)cc4)c(O)cc(=O)n3c2C1=O | 9 | – | – | – | – | inhibition in vivo at 12.5 mg/kg (Rattus norvegicus [17]): 22%; inhibition in vivo at 12.5 mg/kg (Rattus norvegicus [18]): 21%; inhibition in vivo at 25 mg/kg (Rattus norvegicus [19]): 36%; inhibition in vivo at 25 mg/kg (Rattus norvegicus [20]): 24%; inhibition in vivo at 50 mg/kg (Rattus norvegicus [21]): 37%; inhibition in vivo at 50 mg/kg (Rattus norvegicus [22]): 46% |
| CN1CN(C)c2nc3n(Cc4ccccc4)c(O)c(C4C=CCCC4)c(=O)n3c2C1=O (configuration not stated) | 16 | 12 | 15 | 13 | 13 | inhibition in vivo at 12.5 mg/kg (Rattus norvegicus [17]): 9%; inhibition in vivo at 12.5 mg/kg (Rattus norvegicus [18]): 6% |
| CC(C)=CCSc1cc(=O)n2c3c(nc2n1Cc1ccccc1)N(C)CN(C)C3=O | – | -16 | 8 | – | – | – |
| CN1CN(C)c2nc3n(Cc4ccccc4)c(O)c(C(=O)Nc4ccccc4)c(=O)n3c2C1=O | – | – | – | -21 | 23 | – |
| CN1CN(C)c2nc3n(Cc4ccccc4)c(=O)/c(=C\O)c(=O)n3c2C1=O | 34 | – | – | 6 | 32 | – |
| C=CCc1c(O)n(Cc2ccc(F)cc2)c2nc3c(n2c1=O)C(=O)N(C)CN3C | 40 | – | – | 10 | 49 | – |
| CCOC(=O)Cc1c(O)n(Cc2ccccc2)c2nc3c(n2c1=O)C(=O)N(C)CN3C | 14 | 18 | 20 | – | – | – |
| COc1ccc(Cn2c(O)c(CC=C(C)C)c(=O)n3c4c(nc23)N(C)CN(C)C4=O)cc1 | – | 45 | 69 | – | – | ED50 (Rattus norvegicus [23]): 14 mg/kg; inhibition in vivo at 12.5 mg/kg (Rattus norvegicus [17]): 40%; inhibition in vivo at 12.5 mg/kg (Rattus norvegicus [18]): 63% |
| CC(C)CCc1c(O)n(Cc2ccccc2)c2nc3c(n2c1=O)C(=O)N(C)CN3C | – | – | – | – | – | inhibition in vivo at 45 mg/kg (Rattus norvegicus [24]): 23%; inhibition in vivo at 45 mg/kg (Rattus norvegicus [25]): 51% |
| Cn1c(=O)c2[nH]cnc2n(C)c1=O [AMINOPHYLLINE] | – | – | – | – | – | IC50 [7]: 30 µM |
